Consider one compound from ChEMBL document CHEMBL4765370, “Design, synthesis, and biological evaluation of aryl piperazines with potential as antidiabetic agents via the stimulation of glucose uptake and inhibition of NADH:ubiquinone oxidoreductase” (Eur J Med Chem, 2020).

Series [1] in a line: Lipophilicity, logP of compound. It counts as physicochemical. The note with it: octanol/water.
Series [2] in a line: AUClast in C57 Black mouse plasma at 10 mg/kg, po. The class given is ADME, organism-based. Also noted: route oral, time 0 - last, dose 10 mg/kg. In a few lines: (§1)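 Male C57BL/6 mice were given a single 10 mg/kg dose either intravenously or orally. The oral and IV solutions were formulated in 10% DMSO, 10% cremaphor and 80% saline. Concentrations in plasma and in the tissues collected were determined after dosing, with n = 3 per route. Values are given as mean ± SEM.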

A short description of series [3]: Tmax in C57 Black mouse brain at 10 mg/kg, po. The class given is ADME, organism-based. In a few lines: (§2)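 Male C57BL/6 mice (n = 3) dosed at 10 mg/kg by IV or oral (PO) route. Dosing solutions were formulated in 10% DMSO, 10% cremaphor and 80% saline. Compound levels were measured in plasma and tissues over time, and values are given as mean ± SEM.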
Series [4] in a line: Toxicity in C57BL/6 mouse at 10 mg/kg, iv or po. To be noted: in vivo. It counts as organism-based.
A short description of series [5]: AUClast in C57 Black mouse plasma at 10 mg/kg, iv. Also noted: route intravenous, time 0 - last, dose 10 mg/kg. The class given is ADME, organism-based. In a few lines:
as §1

Series [6] in a line: Half life in mouse microsomes at 1 uM up to 120 mins by HPLC/MS-MS analysis. It counts as ADME, Microsome.
The nature of series [7]: AUCinfinity in C57 Black mouse spleen at 10 mg/kg, po. The class given is ADME, organism-based. Set-up: time infinity, route oral, dose 10 mg/kg. In a few lines: as §1
Series [8] can be described thus: AUClast in C57 Black mouse spleen at 10 mg/kg, iv. The class given is ADME, organism-based. Also noted: time 0 - last, route intravenous, dose 10 mg/kg. In a few lines:
as §1

Series [9] in a line: Inhibition of NADH:ubiquinone oxidoreductase in rat liver mitochondria incubated for 3 mins.
Series [10] can be described thus: AUCall in C57 Black mouse kidney at 10 mg/kg, po. The class given is ADME, organism-based. Set-up: dose 10 mg/kg. In a few lines: as §1
Series [11] in a line: Half life in C57 Black mouse kidney at 10 mg/kg, iv. The class given is ADME, organism-based. In a few lines: as §2
The nature of series [12]: Tmax in C57 Black mouse liver at 10 mg/kg, po. The class given is ADME, organism-based. In a few lines:
as §2

Series [13] in a line: Cmax in C57 Black mouse spleen at 10 mg/kg, iv. The class given is ADME, organism-based. Also noted: route intravenous, dose 10 mg/kg. In a few lines: as §1
Series [14] can be described thus: Cmax in C57 Black mouse plasma at 10 mg/kg, iv. The class given is ADME, organism-based. Also noted: route intravenous, dose 10 mg/kg. In a few lines:
as §1

The nature of series [15]: Volume of distribution in C57 Black mouse spleen at 10 mg/kg, iv. The class given is ADME, organism-based. In a few lines: as §2
Series [16] can be described thus: Volume of distribution in C57 Black mouse muscle at 10 mg/kg, iv. The class given is ADME, organism-based, Muscle tissue. In a few lines:
as §2

Series [17] can be described thus: AUCinfinity in C57 Black mouse liver at 10 mg/kg, iv. It counts as ADME, organism-based. Set-up: route intravenous, time infinity, dose 10 mg/kg. In a few lines: as §1
The nature of series [18]: Protein binding mouse serum at 1 uM after 60 to 120 mins by HPLC-MS/MS analysis. The class given is ADME, cell-free. The note with it: time 60-120 min, read-out: PB (converted).
Series [19] in a line: AUCinfinity in C57 Black mouse muscle at 10 mg/kg, iv. Also noted: time infinity, route intravenous, dose 10 mg/kg. The class given is ADME, organism-based, Muscle tissue. In a few lines:
as §1

Series [20] in a line: Cmax in C57 Black mouse muscle at 10 mg/kg, iv. Also noted: route intravenous, dose 10 mg/kg. It counts as ADME, organism-based, Muscle tissue. In a few lines: as §1
A short description of series [21]: Clearance in C57 Black mouse assessed as liver blood flow at 10 mg/kg, iv or po. The note with it: in vivo. It counts as ADME, organism-based.
Series [22] is described as follows: Bioavailability in C57 Black mouse at 10 mg/kg, iv or po. To be noted: in vivo.
Series [23] can be described thus: Half life in C57 Black mouse spleen at 10 mg/kg, iv. The class given is ADME, organism-based. In a few lines:
as §2

Series [24] is described as follows: Tmax in C57 Black mouse spleen at 10 mg/kg, iv. It counts as ADME, organism-based. In a few lines: as §2

`O=C(CCCc1cccs1)N1CCN(c2ccc(C(F)(F)F)cc2)CC1`: in series [1], the logP (usually the decadic logarithm of the partition coefficient of the neutral form, usually between octanol and water) was 4.79. The exposure AUC(0-t) (as a rule, the area under the concentration-time curve up to a stated or last time point) in series [2] came out at 520 ng·h/mL; in series [5], 240 ng·h/mL; in series [8], 463 ng·h/mL. Moreover, the Tmax – broadly, the time from dosing to the highest level – in [3] is 15 min; in series [12], 15 min; in series [24] it was 1.8 min. Moreover, the Activity entry in [4] is given as “Non-Toxic”. Also, the half-life – broadly, how long it takes for the measured level to halve – at 1 µM in [6] came to 6 min. In addition, the values for the area under the curve AUC(0-inf) in [7], in series [17] and in [19] were 1270 ng·h/mL, 531 ng·h/mL and 107 ng·h/mL, respectively. Half-maximal inhibition in [9] (IC50) was put at 27 µM. Besides, the AUC (commonly concentration integrated over time) in series [10] is 1220 ng·h/mL. Also, the half-life in [11] was 45.6 min; in series [23], 66 min. Besides, the Cmax (as a rule, the maximum level reached in the sampled fluid or tissue) in series [13] was 587 ng/mL; in [14] it was 996 ng/mL; in series [20], 165 ng/mL. The Vd (as a rule, the apparent volume that relates the amount in the body to the concentration in plasma or blood) in series [15] was found to be 3.19 L/kg; in series [16] it was 7.13 L/kg. Also, the fraction unbound at 1 µM in [18] was 0.0052. In series [21], the clearance was 90 mL/min/kg. The Bioavailability in series [22] amounted to 21.4%.
